Measured values published in the EternaBench riboswitch data.

System: MS2 coat protein
Test: apparent Kd, MS2 coat protein; higher = weaker binding; RNA-MaP array; FMN 200 µM where present
In short: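 The apparent Kd is reported as the median of filtered per-cluster binding-curve fits. To get these curves, designs transcribed by stalled E. coli RNA polymerase on Illumina sequencing-chip clusters were titrated with SNAP-549-labelled MS2 coat protein from 0.7 or 1.5 nM, doubling to 3 µM. Titrations were run without and then with constant ligand in 100 mM Tris-HCl pH 7.5, 80 mM KCl, 4 mM MgCl2, BSA, DTT, yeast tRNA and Tween-20, and green signal was normalised to red-channel RNA signal and control-cluster median Fmax.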

[1] = designed as: OFF switch for flavin mononucleotide, no ligand
[2] = ligand present: flavin mononucleotide, designed as: OFF switch for flavin mononucleotide
[3] = designed as: ON switch for flavin mononucleotide, no ligand
[4] = ligand present: flavin mononucleotide, designed as: ON switch for flavin mononucleotide

Row | Sequence | apparent Kd [1] | apparent Kd [2] | apparent Kd [3] | apparent Kd [4]
1 | UGUGUCUGUAGAGGAUAUCCGGGCGUUCUGCUAGGAGAAGGCUGCAACACAUGAGGAUCACCCAUGUAGGUUGUGUCUCUCUAC | 4.82 nM | 9.87 nM |  | 
2 | ACUAGAAGCGUGAGAUAUCACAUGAGGAUCACCCAUGUGACACAGGAUAUAACAAUAUCAGAAGGUUAGAAGGGUGAGCACGCC |  |  | 164 nM | 45.6 nM
3 | AUCGUAACUUCGUGUCCACAUGAGGAUCACCCAUGUGCUACAAGAAGGGCCCGGGUCGGGUUAGGGCAGGAUAUUGUGUGCACA | 9.15 nM | 19.1 nM |  | 
4 | GGAUAGUGAGGAUAUGCAUACGGUGUAAGUCCCAGAUCGAAACAUGAGGAUCACCCAUGUAGAAGGCGCAAAAC | 23.6 nM | 75.5 nM |  | 
5 | GGCUACGUUUCGUAGCAGUGUCAUCGAGAAGGCCCUGACAUGAGGAUCACCCAUGUUGUUACAUGGGAGGAUAUCGAUGAUACU |  |  | 13.3 nM | 5.12 nM
6 | GAGAUGUGAGGAUAUCUAGACCGCGAAAGAGCCGCGGUCCGAGAGAAGGCACAUGAGGAUCACCCAUGUGAUGA | 46.9 nM | 119 nM |  | 
7 | UGUUGUAUUACAGGAUAUCUAUUAGUUUGAUUUAGAGAAGGGUAUUCACAUGAGGAUCACCCAUGUAUAUACGAGGAAGUUGUG |  |  | 57.8 nM | 57.9 nM
8 | UCUGGUCGAGGAUAUGCAAUCGUGCUUCGGCACGUAAGAUCACAUGAGGAUCACCCAUGUAGAAGGCGACCAGA | 22.3 nM | 78.3 nM |  | 
9 | UUGCGGUAGGAGAAGGACAGAGGCUUAAUUACAUACAUGAGGAUCACCCAUGUAGGAUAUCCUACCUAACGCGGACUCCUCCUG | 6.82 nM | 7.25 nM |  | 
10 | UCGGCGCGAGGAUAUACGUUUGCUUUUUUUUGUCGUUGCGUACAUGAGGAUCACCCAUGUAGAAGGCGCGCCGC | 16.7 nM | 31 nM |  | 
11 | UUUUCUUUUGUGAGGAUAUACUUGUUUUUUUUUUUGUAGAAGGCACAUGAGGAUCACCCAUGUUUUCUUUCCUG | 17 nM | 19.8 nM |  | 
12 | CAGGUAGACUGAGGAUAUACAUUAAACAGCUAGUCUAUCUAGCUGGUCACAUGAGGAUCACCCAUGUAGAAGGCAGUCUGCCUG | 24.6 nM | 65.4 nM |  | 
13 | AGGAAACAUGAGGAUCACCCAUGUAAAAGGUGGUUAGGAUAUGCGAAAAGAAAAAGAAAAGCAGAAGGGACAAGAA |  |  | 487 nM | 485 nM
14 | GAGCGGGAAACAUGAGGAUCACCCAUGUAAAAAAUCCUCAAGUAGGAUAUGCGAAAAAAAAAAAAGCAGAAGGGCUACCCGGUC | 58.3 nM | 72.7 nM |  | 
15 | ACAGUUGGUAGGCCCUCGGAACAUGAGGAUCACCCAUGUAAGGAGGAUAUGCCCGGUACCCGCUGGCAGAAGGCCUUAUAAGAA | 8.8 nM | 44.9 nM |  | 
16 | AGCCAACAUGAGGAUCACCCAUGUGUACGUUAUGUAGGAUAUCUGAUGCGCGCGUGCGCAAGAGAAGGACGAGACG |  |  | 33.4 nM | 21.2 nM
17 | AGUAUCACAGGAUAUACAUGAGUGAAAAAAGUAAAUCCACUACAUGAGGAUCACCCAUGUAGAAGGGUGAUACA | 65.7 nM | 57.9 nM |  | 
18 | GUACUACAUGAGGAUCACCCAUGUGAGGAUAUGCGAAUUUCAUCAAAAGAUGAAAUUUGCAGAAGGCACAGUAC | 31.2 nM | 29 nM |  | 
19 | UGUCGGAGCAGAGGAUAUACAUGAGGAUCACCCAUGUAAAUGAAUGAAGCCUGGAAACAGGCAAUGUAGAAGGCUGCUCCGACA | 17.2 nM | 53.7 nM |  | 
20 | AAAAAACAUGAGGAUCACCCAUGUCUUCGGACGUGAGGAUAUGUACAGACUUCGGUCUGUACAGAAGGCACGUCAA |  |  | 31.3 nM | 19.2 nM
21 | GGAUAGUACAGAGGAUAUACGUGCUAGAGAUACUAGCAAAAUUUCCUCACAUGAGGAUCACCCAUGUAGAAGGCUGUCCUAUCG | 5.94 nM | 51.8 nM |  | 
22 | UGAUCUAUGUAGAAGGCCCAUAUCUAUAUUUAGGGAGGAUAUACAUGAGGAUCACCCAUGUGUAGAGCUGGUGGACUGGUCAGC | 92.8 nM | 234 nM |  | 
23 | UGGGUAAAUGUAGGAUAUCCAUAAUAAUAAUAAGGAGAAGGACAUGAGGAUCACCCAUGUACAGGGAAUUACCCAUUUCCUCUC | 1340 nM | 1170 nM |  | 
24 | ACAUACUUUCGAGGAUAUCGGUGAUAAAUUUUACGAGAAGGCGAUAAAAGAUAUAAUCUUAUAAACAUGAGGAUCACCCAUGUA |  |  | 25.5 nM | 23.9 nM

Row | Sequence | apparent Kd [1] | apparent Kd [2] | apparent Kd [3] | apparent Kd [4]
25 | GGUACUCAAAGAGUACUUGGUCGAACAUGAGGAUCACCCAUGUAGGAUAUGCGAAGCAAGAAGUAGCAGAAGGGCGUGUGCAGC | 12.8 nM | 11.6 nM |  | 
26 | CUUCGACAUGAGGAUCACCCAUGUCAGGAUAUUGUGUAUCGGGUGUUGGACGGAUAGGCAAGAAGGGAUGUGUG | 34.7 nM | 30.1 nM |  | 
27 | UUAAAUCGAAACAUGAGGAUCACCCAUGUGUUGUAAUUAAUAUAGGAUAUGUGUAUACUUUUAUAACAGAAGGAUGAUAAUACU |  |  | 22.2 nM | 16.9 nM
28 | GUUAAUUUCGAAGGAUAUGGAUACAUGAGGAUCACCCAUGUAUAAAAUGAGAUCUAUUAUAUGAUCCAGAAGGUCGUUUUUUAU | 36.5 nM | 69.6 nM |  | 
29 | GUAGCAUAUGAUUUACAUGAGGAUCACCCAUGUAUCAUGGGUAAGGAUAUUGAUGUUAUGUUAAUCAAGAAGGUACUAUGCUAC |  |  | 281 nM | 18.9 nM
30 | GCUGCAUAGGCAGGAUAUGCAAUAAUUCGGAUAAAAUAUAACGAAUUAACAUGAGGAUCACCCAUGUAGAAGGGCCUGUGCAGU | 5.95 nM | 5.72 nM |  | 
31 | CUUUUGUGAGGAUAUCAGGUGUGCUAGCGUACUGGUACAUCUGAGAAGGCACAUGAGGAUCACCCAUGUUUCUU | 32.9 nM | 75.5 nM |  | 
32 | CAAAACGUCGAGAAGGGCUCAGCGCAAGUGCCAGCAGGAUAUCGACAUGAGGAUCACCCAUGUCGUAUUUCAGGGUAGAUUUCA | 8.66 nM | 34.9 nM |  | 
33 | AAACAUGUCCGAGGAUAUCUGAGAACAUUUUCAAGAGAAGGCGGACAUGAGGAUCACCCAUGUCUCUCCUCAUCAACUCCAAAU | 6.37 nM | 17.3 nM |  | 
34 | AAAAGGUCAGGAUAUCGGCGCGGUUGGGAGGCAGGUCCGCGCGAGAAGGGACAUGAGGAUCACCCAUGUUAAAA | 29.2 nM | 32.4 nM |  | 
35 | GCCAUCACAUGAGGAUAUGCUCCCGUUUCGGGAGCAGAAGGCGUGUCAUAAGACAUGAGGAUCACCCAUGUAGUUAAGAUGGCA |  |  | 399 nM | 12.7 nM
36 | UUAUUAUGUGUAGGAUAUGCAUAUUAUGAUUAUGCAGAAGGACAUGAGGAUCACCCAUGUAUAUUAUUAUUAUAUAUUAUAUAU | 13.3 nM | 21.1 nM |  | 
37 | UAUAUAUAGGCAGGAUAUACAUGAAUAUAUAUAAUAUAGUAUGAUGUAACAUGAGGAUCACCCAUGUAGAAGGGCCAAUAUAUA | 36.2 nM | 83.9 nM |  | 
38 | UUAUUAUAUAUAGGAUAUUGAUGUAAUUUAUUUCAAGAAGGAUAUACAUGAGGAUCACCCAUGUUGGAUAGGGUUAGUUUGUUU |  |  | 86.5 nM | 154 nM
39 | GAGGAGCAAGGAUAUACGAGGAUAUGGAAGGUUGGAGAGUGACAUGAGGAUCACCCAUGUAGAAGGUGCGAGGG | 53.7 nM | 49.2 nM |  | 
40 | GGGACACAUGAGGAUCACCCAUGUGAGGAUAUGUUAGUUUCGGCCAAAGCCGAAAUUAACAGAAGGCACAUACC | 36.7 nM | 49 nM |  | 
41 | AUACAAAGCACAGGAUAUGGGAGUGAGAAUCAUGCUGCGAAUUGAUUCGGACCAGAAGGGUGCACAUGAGGAUCACCCAUGUAC |  |  | 185 nM | 77.6 nM
42 | GGAUGACAAAGUCAUCCAAAUCGAACAUGAGGAUCACCCAUGUAGGAUAUGCUACACAAAGUGUAGCAGAAGGACAUGUGCUUU | 42.2 nM | 258 nM |  | 
43 | UAAUCUCAGAUAGGAUAUAUAGGAUGAUUUAAGACCGAACAUGAGGAUCACCCAUGUGAUUAUCUGUAGAAGGAUCAAUGACCC |  |  | 285 nM | 246 nM
44 | UUCUUCAGGUCAGGAUAUGCACAAGUUCAACGAGCAGAAGGGACAUGAGGAUCACCCAUGUAAAGGGCACCGGCUAACGUUCGA | 258 nM | 182 nM |  | 
45 | UCCAGGCGAGGAUAUACUUAGAUUUUUUCGUUUAGUCUCGAACAUGAGGAUCACCCAUGUAGAAGGUGCUUCAC | 45.6 nM | 42 nM |  | 
46 | AAAAAACAUGAGGAUCACCCAUGUGAGGAUAUCGAAAAGUUAAAGAAAAAGACGAAAAUGAGAAGGCGCAAAAA | 47.3 nM | 46.7 nM |  | 
47 | GCGAACUGUGUAGGAUAUUGAGCACUUUUGGAGCAAGAAGGACACCAAGUGCUGACUAUACAUGAGGAUCACCCAUGUUCAGCA |  |  | 30.9 nM | 17.1 nM
48 | GCUAUCAAUGUCAGGAUAUUUAUUUGGGCUUAAUUGAAGAAGGGACAUGAGGAUCACCCAUGUGGCGCAGAGUU | 36.9 nM | 202 nM |  | 
